Hits are enriched below; roughly 2.7% of the tested compounds scored in any of these assays.
m5-HT2A agonist = activates the mouse 5-HT2A serotonin receptor | P35363 | activation, % at 7.6 µM | 360,000 compounds, 0.66% hits | AID 624169 | CHO-K1 mHTR2A beta-arrestin complementation, luminescence; percent of 30 µM serotonin response;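 active = activation above a run cutoff, the mean activation of all tested compounds plus 3 SD, cut at about 14% in these data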
PREPL inhibitor = inhibitors of human prolyl oligopeptidase-like enzyme PREPL | recombinant PREPL, fluorescence polarization activity-based probe | inhibition, % at 5.96 µM | 320,000 compounds, 0.68% hits
NTR1 ag = activates human neurotensin receptor 1. P30989. AID 493036. 330,000 compounds, 0.17% hits. NTR1-U2OS beta-arrestin-GFP spot imaging, agonist mode. activation, % at 20 µM;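 active = activation at or above 40% of the spot to cytoplasm intensity ratio, with at least 20 cells analyzed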
Target sequence (P30989 whole entry, looked up): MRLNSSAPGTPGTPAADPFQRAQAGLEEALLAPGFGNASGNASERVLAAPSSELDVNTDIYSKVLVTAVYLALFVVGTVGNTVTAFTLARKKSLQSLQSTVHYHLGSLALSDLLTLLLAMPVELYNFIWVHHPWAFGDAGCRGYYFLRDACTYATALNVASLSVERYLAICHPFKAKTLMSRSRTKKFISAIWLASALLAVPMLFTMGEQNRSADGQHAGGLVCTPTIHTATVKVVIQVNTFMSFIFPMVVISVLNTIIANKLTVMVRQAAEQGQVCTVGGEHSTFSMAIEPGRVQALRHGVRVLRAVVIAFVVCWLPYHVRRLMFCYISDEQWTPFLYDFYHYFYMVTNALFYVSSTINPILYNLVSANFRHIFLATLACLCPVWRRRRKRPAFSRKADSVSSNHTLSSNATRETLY
MC4R ag barr = agonists of human melanocortin 4 receptor (MC4R) beta-arrestin; 360,000 compounds, 0.98% hits; activation, % at 8.9 µM; U2OS MC4R beta-arrestin complementation, luminescence; percent of melanotan II response, DMSO zero; AID 540308; P32245;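 active = activation above a per-plate cutoff, the mean activation of sample wells on that plate plus 3 SD, cut at about 8% in these data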
MC4R antagonist = human MC4R antagonism in cAMP assay | MC4R-expressing cells, MTII-stimulated cAMP, LANCE TR-FRET | 360,000 compounds, 0.48% hits | inhibition, % at 6.5 µM | AID 540295 | P32245;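 active = inhibition above its plate's cutoff, the mean of tested wells on that plate plus 3 SD, cut at about 29% in these data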
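system = U2OS cells with stable human MC4R expression | also added = Melanotan II challenge after compound preincubation | dosing = one concentration, 6.5 µM nominal | incubation = compound 30 min, challenge 1 h, detection 1 h | measured by = TR-FRET with Eu-cAMP and labeled anti-cAMP, 671 nm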
Hep lipid drop = modulators of hepatic lipid droplet formation; inhibition, % at 6.5 µM; AML12 mouse hepatocytes, oleate lipid droplets, BODIPY imaging; 240,000 compounds, 0.4% hits;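 active = lipid droplet intensity inhibited by at least 50%, with more than 500 cells counted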
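Test system: AML12 mouse liver cells; schedule: overnight exposure; technique: high-content imaging of BODIPY-stained droplets and DAPI nuclei; read-out: % inhibition of corrected integrated BODIPY droplet signal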
PREPL confirm = human PREPL inhibition, confirmation; shares compounds with PREPL inhibitor; 2,000 compounds, 67% hits; recombinant PREPL, fluorescence polarization activity probe; inhibition, % at 5.96 µM
Numbers stand for hits; 0 = inactive; - = no result shown. Cut-off read from the data, not from the text of the source, unless noted: active = inhibition above about 43%; inactive = the rest.

SMILES	m5-HT2A agonist	PREPL inhibitor	NTR1 ag	MC4R ag barr	MC4R antagonist	Hep lipid drop	PREPL confirm
CCOc1ccccc1N1CCN(C(=O)c2ccc3nc(N)sc3c2)CC1	0	0	0	0	0	-	-
CC(C)[C@H](NC(=O)c1ccc([N+](=O)[O-])cc1Cl)C(=O)N1CCN(C/C=C/c2ccccc2)CC1	0	47	0	0	0	-	0
c1ccc(CN2CCC3CC2c2ccc(N4CCOCC4)cc23)cc1 (configuration not stated)	0	-	-	0	0	-	-
NC(=O)Nc1ccc(C(=O)OCC(=O)Nc2cccc(S(=O)(=O)NC3=NCCCCC3)c2)cc1	0	0	0	0	0	0	-
O=C(Oc1ccc2ccc(=O)oc2c1)c1cccs1	0	45.3	0	0	0	0	59.8
COc1ccc(C(=O)Nc2ccc3nc(N4CCN(C)CC4)cc(C)c3c2)c(OC)c1	0	48.4	0	0	0	0	0
CC(C)(C)C(=O)Nc1c2c(nn1-c1ccc(F)cc1)CSC2	0	0	0	0	0	0	-
Cc1ccsc1/C=N/N1CCN(c2ccccn2)CC1	0	0	0	0	0	0	-
COc1ccc(C(=O)NC(NC(=S)Nc2ccc(S(N)(=O)=O)cc2)C(Cl)(Cl)Cl)cc1 (configuration not stated)	0	0	0	0	0	-	-
Nc1ccc(N(c2ccccc2)c2ccc(N)cc2)cc1	0	48	0	0	0	-	0
Cc1ccc2c(c1)c1c3n2CCN(CC(O)CNC(C)C)C3CCC1 (configuration not stated)	0	44	0	0	0	0	0
O=C(N/N=C/c1cc(Cl)c(O)c(Cl)c1)c1cc2c(ccc3ccccc32)o1	0	59	0	0	0	0	69
COCCn1nnnc1CN1CCN(C(=O)c2ccco2)CC1	0	0	0	0	0	0	-
C(=Nc1ccc(Nc2ccccc2)cc1)c1ccc2ccccc2c1	0	95	-	0	0	0	0
C#CCOCCOCCOCCNc1nc(N2CCN(C(=O)[C@H](CCCCN)n3cc([C@@H](N)CC(C)C)nn3)CC2)nc(N2CCN(C(=O)[C@H](Cc3cc4ccccc4[nH]3)n3cc([C@@H](N)Cc4ccc(O)cc4)nn3)CC2)n1	0	49	0	0	0	0	52
NNc1ncnc2sc3c(c12)CCC3	0	44	0	0	0	0	0
OC(CN1CCOCC1)Cn1c2ccccc2c2ccccc21 (configuration not stated)	0	0	0	0	0	0	-
CC[C@@H](C)[C@@H]1CN([C@@H](CN2CCC[C@H]2CN2C(N)=NC[C@H]2CC(C)C)C(C)C)C(=N)N1CCCC1CCCC1	0	0	0	0	0	-	-
CC[C@@H](C)[C@@H]1CN([C@@H](C)CN2CCC[C@H]2CN2C(N)=NC[C@H]2CC(C)C)C(=N)N1CCc1ccc(Cl)c(Cl)c1	0	53	0	0	0	-	0
O=NN(Cc1cccnc1)C(=O)NC1CCCCC1	0	-	-	-	-	-	-
O=C1N[C@@H](Cc2ccccc2)COC(=O)[C@@H](Cc2ccc(F)cc2)CC/C=C/C[C@@H]1CC(=O)N(CCO)Cc1ccccc1	0	44.0	0	0	0	-	43.3
CCOc1ccc(NCc2nc3ccccc3n2CCOc2ccccc2)cc1	0	45.4	-	0	0	0	44.8
CS(=O)(=O)n1nc(-c2ccc(Cl)cc2)nc1N	0	0	0	0	0	0	-
CCOc1ccccc1O[C@H](c1ccccc1)[C@H]1CNCCO1	0	44	0	0	0	-	0
CCOC(=O)c1c(NC(=O)c2ccc(N3C(=O)C4C5C=CC(C5)C4C3=O)cc2)sc2c1CCCC2 (configuration not stated)	0	0	0	0	0	-	-
SMILES	m5-HT2A agonist	PREPL inhibitor	NTR1 ag	MC4R ag barr	MC4R antagonist	Hep lipid drop	PREPL confirm
Cc1ccc(-n2cccc2C(=S)N=P(N(C)C)(N(C)C)N(C)C)cc1	0	44	0	0	0	-	0
Cc1ccc(NC(=O)c2ccc(Cl)c(S(=O)(=O)N3CCCC3)c2)nc1	0	0	0	0	0	-	-
O=C(C1=C[C@@H](c2ccc3c(c2)OCO3)C[C@@H](OCc2ccc(CO)cc2)O1)N1CCOCC1	0	50	0	0	0	0	44
CC(NC(=O)c1cccs1)c1nnc(SCc2ccc(Cl)cc2Cl)n1C (configuration not stated)	0	43	0	0	0	0	0
CCOC(=O)c1ccccc1NC(=O)COC(=O)CN1C(=O)NC2(CCCC2)C1=O	0	0	0	0	0	0	-
CC(=O)Nc1ccc(C(=O)COC(=O)C2CC3CCCC(C2)C3=O)cc1 (configuration not stated)	0	0	0	0	0	-	-
Cc1ccc(SCC(=O)Nc2ccc(N3CCOCC3)cc2)cc1C	0	44.1	0	0	0	-	0
C#Cc1ccc([C@H]2C=C(C(=O)N3CCN(Cc4ccccc4)CC3)O[C@@H](OCc3ccc(CO)cc3)C2)cc1	0	0	0	0	0	0	-
O=S(=O)(NCc1ccccn1)c1ccccn1	0	0	0	0	0	0	-
O=C(CSc1cccc(C(F)(F)F)c1)Nc1ccc(N2CCOCC2)cc1	0	46.9	0	0	0	-	55.2
Cc1ccc(S(=O)(=O)N2[C@@H](c3ccc(Cl)cc3)C(C(=O)O)=C[C@H]2C(C)(C)C)cc1	0	0	0	0	0	-	-
COc1ccc(C(=O)Nc2ccc(-c3ccc(C)o3)cc2)cc1S(=O)(=O)N1CCOCC1	0	63	0	0	0	0	0
CNC(=S)N1N=C(c2ccc(Br)cc2)CC1c1ccc(N(C)C)cc1 (configuration not stated)	0	48	0	0	0	0	50
CC(C)NC(=O)C1(C)CN(S(C)(=O)=O)CC(=O)N1CCc1ccccc1 (configuration not stated)	0	-	-	-	-	-	-
COCCCn1c(SCCc2ccccc2)nc2cc(OC)c(OC)cc2c1=N	0	46	0	9.4	0	0	0
NC(=O)[C@H]1CC2(CC(c3cccc(NC(=O)COc4ccc(Cl)cc4)c3)=NO2)CN1C(=O)Cc1ccc([N+](=O)[O-])cc1 (some centres not stated)	0	49	0	0	0	0	50
CCc1ccc(OCC(=O)Nc2ccc(N3CCN(C(=O)c4ccccc4)CC3)cc2)cc1	0	58	0	0	0	0	56
Cn1c(SCc2ccc([N+](=O)[O-])cc2)nnc1-c1ccncc1	0	0	0	0	0	0	-
Cc1cccc(C2CC(c3ccc(Cl)cc3)Nc3nc(N)nn32)c1 (configuration not stated)	0	51.5	0	0	0	0	52.4
COc1ccc(NC(=S)N2CCN(c3ccc([N+](=O)[O-])cc3)CC2)cc1OC	0	47	0	0	0	0	49
COc1ccc(Nc2nnc(SC(C(=O)Nc3ccc(OC)c(Cl)c3)c3ccccc3)s2)cc1 (configuration not stated)	0	46.6	0	0	0	0	0

Screening results (PubChem BioAssay)
